Data reported in ChEMBL document CHEMBL2311304, “Design, synthesis and in vitro and in vivo antitumor activities of novel bivalent β-carbolines” (Eur J Med Chem, 2013).

Columns and labels:
KB = assay: Cytotoxicity against human epidermoid carcinoma of the nasopharynx KB cells assessed as reduction in optical density by MTT assay; assay type: functional, cell-based
In short: (§1)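 Cells were cultured in RPMI-1640 with 10% (v/v) fetal calf serum, 100 µg ml-1 penicillin and 100 µg ml-1 streptomycin at 37 °C in humidified 5% CO2. Compounds were dissolved in DMSO, with final DMSO at 2% (v/v) or lower. MTT staining was used, with three replicate wells per point. IC50 is the concentration giving a 50% drop in optical density versus untreated cells.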

Mus musculus [1] = assay: Toxicity in C57BL/6 mouse assessed as heart damage at 1 to 500 mg/kg, ip for 14 days; assay type: organism-based; design: dose 1-500 mg/kg, route intraperitoneal; settings: in vivo, 336 h
In short: (§2)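 Healthy C57BL/6 mice (9–12 weeks, 18–22 g) were fasted overnight with free access to water. Each received a single i.p. dose of 1.0–500 mg kg-1 in 0.5% CMC-Na, 10 mice per group (5 male, 5 female). Mice were watched continuously for 2 h, intermittently to 24 h, then occasionally to 14 days for tremor, twitch, jumping and supination. At day 14 they were killed and heart, liver and kidneys were examined macroscopically.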

769-P = assay: Cytotoxicity against human renal carcinoma 769-P cells assessed as reduction in optical density by MTT assay; assay type: functional, cell-based; in short: as §1
CT26 = assay: Antitumor activity in mouse CT26 colon cancer cells inoculated mouse assessed as tumor inhibition rate at one fifth of LD50 concentration once a day for consecutive 7 days by ip; assay type: functional; design: scale not given: the % may be the effect or the level left
In short: (§3)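 Each tumour line was first grown in mice for 7 days, then harvested. Viable cells (2 × 10^6 per mouse) were injected s.c. into the armpit. Dosing began 24 h later: i.p., about one fifth of LD50, daily for 7 days, 10 female mice per group. […] Body weight was recorded every 3 days. Tumours were excised and weighed on day 21 to give inhibition rate.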

Mus musculus [2] = assay: Toxicity in C57BL/6 mouse assessed as kidney damage at 1 to 500 mg/kg, ip for 14 days; assay type: organism-based; design: dose 1-500 mg/kg, route intraperitoneal; settings: in vivo, 336 h; in short: as §2
Mus musculus [3] = assay: Toxicity in C57BL/6 mouse assessed as maximum weight loss at 30 mg/kg, ip; assay type: organism-based; design: dose 30 mg/kg, route intraperitoneal; settings: in vivo
In short: (§4)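 Tumor-bearing mice, 10 females per group, were inoculated s.c. in the armpit with 2 × 10^6 viable tumor cells. Compound was given i.p. once daily for 7 consecutive days, starting 24 h after inoculation. […] Body weight was recorded every 3 days until sacrifice on day 21.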

Mus musculus [4] = assay: Neurotoxicity in C57BL/6 mouse at 1 to 500 mg/kg, ip for 14 days; assay type: toxicity, organism-based; design: dose 1-500 mg/kg, route intraperitoneal; settings: in vivo, 336 h; in short: as §2
[5] = Antitumor activity in mouse Sarcoma 180 cells inoculated mouse assessed as tumor inhibition rate at one fifth of LD50 concentration once a day for consecutive 7 days by ip; assay type: functional; design: scale not given: the % may be the effect or the level left; in short: as §3
A-375 = assay: Cytotoxicity against human malignant melanoma A375 cells assessed as reduction in optical density by MTT assay; assay type: functional, cell-based; in short: as §1
BGC-823 = assay: Cytotoxicity against human gastric carcinoma BGC823 cells assessed as reduction in optical density by MTT assay; assay type: functional, cell-based; in short: as §1
[6] = Antitumor activity in mouse Lewis lung cancer cells inoculated mouse assessed as tumor inhibition rate at one fifth of LD50 concentration once a day for consecutive 7 days by ip; assay type: functional, Cancer cell lines; design: scale not given: the % may be the effect or the level left; in short: as §3
Mus musculus [7] = assay: Toxicity in C57BL/6 mouse assessed as liver damage at 1 to 500 mg/kg, ip for 14 days; assay type: organism-based; design: dose 1-500 mg/kg, route intraperitoneal; settings: in vivo, 336 h; in short: as §2
SK-OV-3 = assay: Cytotoxicity against human ovary adenocarcinoma SKOV3 cells assessed as reduction in optical density by MTT assay; assay type: functional, cell-based; settings: SK-OV-3, Female gonad; in short: as §1
B16 = assay: Antitumor activity in mouse B16 melanoma cell lines cells inoculated mouse assessed as tumor inhibition rate at one fifth of LD50 concentration once a day for consecutive 7 days by ip; assay type: functional; design: scale not given: the % may be the effect or the level left; in short: as §3
H22 = assay: Antitumor activity in mouse H22 liver cancer cells inoculated mouse assessed as tumor inhibition rate at one fifth of LD50 concentration once a day for consecutive 7 days by ip; assay type: functional; design: scale not given: the % may be the effect or the level left; in short: as §3
[8] = Acute toxicity in ip treated C57BL/6 mouse for 14 days; assay type: organism-based; settings: in vivo
In short: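 C57BL/6 mice (9–12 weeks, 18–22 g) were fasted overnight with free water. They received single i.p. doses of 1.0–500 mg kg-1 in 0.5% CMC-Na, 10 mice per group (5 male, 5 female). Mice were watched continuously for 2 h, then intermittently to 24 h, then occasionally to 14 days. Heart, liver and kidneys were checked macroscopically. LD50 was derived graphically.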

Mus musculus [9] = assay: Toxicity in C57BL/6 mouse assessed as maximum weight loss at 40 mg/kg, ip; assay type: organism-based; design: dose 40 mg/kg, route intraperitoneal; settings: in vivo; in short: as §4
Mus musculus [10] = assay: Toxicity in C57BL/6 mouse assessed as maximum weight loss at 10 mg/kg, ip; assay type: organism-based; design: dose 10 mg/kg, route intraperitoneal; settings: in vivo
Mus musculus [11] = assay: Toxicity in C57BL/6 mouse assessed as maximum weight loss at 50 mg/kg, ip; assay type: organism-based; design: dose 50 mg/kg, route intraperitoneal; settings: in vivo
Mus musculus [12] = assay: Toxicity in C57BL/6 mouse assessed as maximum weight loss at 7.5 mg/kg, ip; assay type: organism-based; design: dose 7.5 mg/kg, route intraperitoneal; settings: in vivo

| SMILES | IC50 (KB) | Activity (Mus musculus [1]) | IC50 (769-P) | Activity (CT26) | Activity (Mus musculus [2]) | Activity (Mus musculus [3]) | Activity (Mus musculus [4]) | Activity [5] | IC50 (A-375) | IC50 (BGC-823) | Activity [6] | Activity (Mus musculus [7]) | IC50 (SK-OV-3) | Activity (B16) | Activity (H22) | LD50 at 336 h [8] | Activity (Mus musculus [9]) | Activity (Mus musculus [10]) | Activity (Mus musculus [11]) | Activity (Mus musculus [12]) |
| --- | --- | --- | --- | --- | --- | --- | --- | --- | --- | --- | --- | --- | --- | --- | --- | --- | --- | --- | --- | --- |
| c1ccc2c(c1)c1ccncc1n2CCCCCn1c2ccccc2c2ccncc21 | > 200 µM | Non-toxic | 15.3 µM | 48.6% | Non-toxic | 10% | Non-toxic | 43.8% | 10.2 µM | 23.5 µM | 42.5% | Non-toxic | > 200 µM | 26.1% | 40.4% |  |  |  |  |  |
| COc1cc(-c2nccc3c4ccccc4n(CCCCCCn4c5ccccc5c5ccnc(-c6cc(OC)c(OC)c(OC)c6)c54)c23)cc(OC)c1OC | > 200 µM | Non-toxic | 16.8 µM | 45.8% | Non-toxic |  | Non-toxic |  | 5.9 µM | > 200 µM | 43.3% | Non-toxic | > 200 µM |  |  | 200 mg/kg | 7.2% |  |  |  |
| COc1ccc2c3ccnc(C)c3n(CCCCn3c4cc(OC)ccc4c4ccnc(C)c43)c2c1 | 2.8 µM | Non-toxic | 65.6 µM | 45.5% | Non-toxic |  | Non-toxic |  | 6.2 µM | 75.7 µM | 38.1% | Non-toxic | 7.1 µM |  |  |  |  | 7.7% |  |  |
| Cc1nccc2c3ccc(OC(C)C)cc3n(CCCCCCn3c4cc(OC(C)C)ccc4c4ccnc(C)c43)c12 | 19.8 µM | Non-toxic | 95.4 µM | 51.2% | Non-toxic |  | Non-toxic | 40.6% | 18.5 µM | 194 µM | 49.6% | Non-toxic | 17.1 µM | 20.5% | 39.7% |  | 10.2% |  |  |  |
| c1cncc(-c2nccc3c4ccccc4n(CCCCCCn4c5ccccc5c5ccnc(-c6cccnc6)c54)c23)c1 | 13.3 µM | Non-toxic | > 200 µM | 50.6% | Non-toxic |  | Non-toxic | 40.5% | 5.3 µM | 14.1 µM | 43.2% | Non-toxic | 14.9 µM | 24.3% | 35% |  |  |  | 11.9% |  |
| c1ccc2c(c1)c1ccncc1n2CCCCCCn1c2ccccc2c2ccncc21 | 13.9 µM | Non-toxic | 12.8 µM | 32.4% | Non-toxic |  | Non-toxic |  | 10.8 µM | 13.8 µM | 37.7% | Non-toxic | 38.9 µM | 24.8% | 31.2% | 200 mg/kg | 15% |  |  |  |
| CCOC(=O)c1cc2c(cn1)[nH]c1ccccc12 | > 200 µM |  | 175 µM |  |  |  | Non-toxic | 35.2% | > 200 µM | > 200 µM |  |  | 92.6 µM |  |  | 32.6 mg/kg |  | 11.8% |  |  |
| O=P1(N(CCCl)CCCl)NCCCO1 (centres undefined) [CYCLOPHOSPHAMIDE ANHYDROUS] |  |  |  | 97.2% |  |  |  | 85.6% |  |  | 97.8% |  |  | 86.5% | 83.8% |  |  |  | 7.7% |  |
| COc1ccc2c(c1)[nH]c1c(C)nccc12 [HARMINE] | 57.8 µM |  | 48.9 µM |  |  |  | Toxic | 15.3% | 72.5 µM | 63.2 µM | 34.1% |  | 74.6 µM |  |  |  |  |  |  | 8.5% |
